Consider five compounds from ChEMBL document CHEMBL1145855, “Computer-aided selection of potential antihypertensive compounds with dual mechanism of action” (J Med Chem, 2003).

Molecules are shown by their SMILES.

The target of assay [1] is T1, Neprilysin (Rattus norvegicus, UniProt P07861).
T1 sequence (P07861 whole entry): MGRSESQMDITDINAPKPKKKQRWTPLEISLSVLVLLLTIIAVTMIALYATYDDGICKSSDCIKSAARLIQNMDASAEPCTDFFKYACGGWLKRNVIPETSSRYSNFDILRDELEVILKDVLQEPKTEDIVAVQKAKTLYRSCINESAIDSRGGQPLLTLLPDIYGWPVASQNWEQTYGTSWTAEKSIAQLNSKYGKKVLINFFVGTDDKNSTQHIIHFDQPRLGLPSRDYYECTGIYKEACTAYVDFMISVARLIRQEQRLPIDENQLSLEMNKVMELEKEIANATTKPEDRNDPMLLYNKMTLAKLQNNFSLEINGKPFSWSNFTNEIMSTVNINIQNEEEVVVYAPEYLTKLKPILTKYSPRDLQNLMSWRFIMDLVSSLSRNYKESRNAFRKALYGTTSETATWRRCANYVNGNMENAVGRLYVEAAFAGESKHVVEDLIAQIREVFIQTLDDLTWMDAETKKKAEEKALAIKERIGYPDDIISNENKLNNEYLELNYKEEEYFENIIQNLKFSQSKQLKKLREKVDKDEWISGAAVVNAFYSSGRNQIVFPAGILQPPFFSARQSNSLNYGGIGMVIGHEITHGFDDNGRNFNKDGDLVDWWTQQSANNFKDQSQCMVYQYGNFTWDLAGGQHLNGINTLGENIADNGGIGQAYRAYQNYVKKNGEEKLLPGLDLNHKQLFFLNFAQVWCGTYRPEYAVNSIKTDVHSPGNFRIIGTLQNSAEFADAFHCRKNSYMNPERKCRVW
Briefly: Inhibitory activity against neutral endopeptidase (NEP) from rat cortex brain membrane. A digest of the protocol: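 Rat cortex brain membrane suspension in 50 mM Tris-HCl pH 7.5, with six to eight inhibitor concentrations (10^-2 to 10^-6 M). Preincubated 20 min at 37 °C, then Suc-Ala-Ala-Phe-MCA (20 µM final) added for 120-180 min at 37 °C; stopped with pH 4.0 acetate. Released 4-methylcoumarinyl-7-amine read at Ex 383/Em 455 nm; % inhibition versus control; IC50.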

For assay [2], the target named is Angiotensin-converting enzyme (Homo sapiens, UniProt P12821). The experiment in a line: Inhibitory activity against Angiotensin I converting enzyme (ACE) from human blood serum.
Angiotensin-converting enzyme (Homo sapiens, UniProt P12821), sequence (P12821 whole entry): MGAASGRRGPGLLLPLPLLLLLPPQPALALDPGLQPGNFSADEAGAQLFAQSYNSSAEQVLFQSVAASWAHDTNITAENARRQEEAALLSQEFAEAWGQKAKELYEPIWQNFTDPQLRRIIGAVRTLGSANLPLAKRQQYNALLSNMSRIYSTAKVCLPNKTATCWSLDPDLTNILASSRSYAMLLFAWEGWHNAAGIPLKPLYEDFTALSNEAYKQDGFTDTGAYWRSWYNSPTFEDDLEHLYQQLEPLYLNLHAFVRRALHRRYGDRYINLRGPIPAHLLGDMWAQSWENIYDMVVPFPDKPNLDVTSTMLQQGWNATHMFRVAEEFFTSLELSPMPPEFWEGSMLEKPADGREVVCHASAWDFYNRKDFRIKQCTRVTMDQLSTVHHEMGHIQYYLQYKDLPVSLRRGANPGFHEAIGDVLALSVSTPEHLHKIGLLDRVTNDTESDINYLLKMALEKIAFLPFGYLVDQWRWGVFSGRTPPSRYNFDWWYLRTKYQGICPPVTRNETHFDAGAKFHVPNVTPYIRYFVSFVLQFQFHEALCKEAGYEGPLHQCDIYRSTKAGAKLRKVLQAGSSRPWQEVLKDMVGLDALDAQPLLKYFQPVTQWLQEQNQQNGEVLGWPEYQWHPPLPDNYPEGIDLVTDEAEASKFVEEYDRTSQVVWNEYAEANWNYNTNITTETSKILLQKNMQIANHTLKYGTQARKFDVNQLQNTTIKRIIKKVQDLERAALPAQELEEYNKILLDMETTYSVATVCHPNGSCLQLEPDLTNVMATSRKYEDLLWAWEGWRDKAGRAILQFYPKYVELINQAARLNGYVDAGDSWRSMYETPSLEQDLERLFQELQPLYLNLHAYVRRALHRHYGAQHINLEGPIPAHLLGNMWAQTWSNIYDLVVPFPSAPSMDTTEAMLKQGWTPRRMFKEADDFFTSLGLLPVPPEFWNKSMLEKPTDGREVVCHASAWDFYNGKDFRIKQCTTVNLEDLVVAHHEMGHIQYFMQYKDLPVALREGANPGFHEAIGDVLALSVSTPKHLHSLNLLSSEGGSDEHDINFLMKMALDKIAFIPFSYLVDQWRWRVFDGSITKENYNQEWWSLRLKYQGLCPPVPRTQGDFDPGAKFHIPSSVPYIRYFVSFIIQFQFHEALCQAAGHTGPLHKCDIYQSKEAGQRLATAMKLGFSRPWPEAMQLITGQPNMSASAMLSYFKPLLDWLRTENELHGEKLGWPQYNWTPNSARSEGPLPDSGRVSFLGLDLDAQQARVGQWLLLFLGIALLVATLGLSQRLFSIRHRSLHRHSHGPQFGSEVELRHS
Assay [3] has as its target T2, Angiotensin-converting enzyme (Rattus norvegicus, UniProt P47820).
T2 sequence (P47820 whole entry): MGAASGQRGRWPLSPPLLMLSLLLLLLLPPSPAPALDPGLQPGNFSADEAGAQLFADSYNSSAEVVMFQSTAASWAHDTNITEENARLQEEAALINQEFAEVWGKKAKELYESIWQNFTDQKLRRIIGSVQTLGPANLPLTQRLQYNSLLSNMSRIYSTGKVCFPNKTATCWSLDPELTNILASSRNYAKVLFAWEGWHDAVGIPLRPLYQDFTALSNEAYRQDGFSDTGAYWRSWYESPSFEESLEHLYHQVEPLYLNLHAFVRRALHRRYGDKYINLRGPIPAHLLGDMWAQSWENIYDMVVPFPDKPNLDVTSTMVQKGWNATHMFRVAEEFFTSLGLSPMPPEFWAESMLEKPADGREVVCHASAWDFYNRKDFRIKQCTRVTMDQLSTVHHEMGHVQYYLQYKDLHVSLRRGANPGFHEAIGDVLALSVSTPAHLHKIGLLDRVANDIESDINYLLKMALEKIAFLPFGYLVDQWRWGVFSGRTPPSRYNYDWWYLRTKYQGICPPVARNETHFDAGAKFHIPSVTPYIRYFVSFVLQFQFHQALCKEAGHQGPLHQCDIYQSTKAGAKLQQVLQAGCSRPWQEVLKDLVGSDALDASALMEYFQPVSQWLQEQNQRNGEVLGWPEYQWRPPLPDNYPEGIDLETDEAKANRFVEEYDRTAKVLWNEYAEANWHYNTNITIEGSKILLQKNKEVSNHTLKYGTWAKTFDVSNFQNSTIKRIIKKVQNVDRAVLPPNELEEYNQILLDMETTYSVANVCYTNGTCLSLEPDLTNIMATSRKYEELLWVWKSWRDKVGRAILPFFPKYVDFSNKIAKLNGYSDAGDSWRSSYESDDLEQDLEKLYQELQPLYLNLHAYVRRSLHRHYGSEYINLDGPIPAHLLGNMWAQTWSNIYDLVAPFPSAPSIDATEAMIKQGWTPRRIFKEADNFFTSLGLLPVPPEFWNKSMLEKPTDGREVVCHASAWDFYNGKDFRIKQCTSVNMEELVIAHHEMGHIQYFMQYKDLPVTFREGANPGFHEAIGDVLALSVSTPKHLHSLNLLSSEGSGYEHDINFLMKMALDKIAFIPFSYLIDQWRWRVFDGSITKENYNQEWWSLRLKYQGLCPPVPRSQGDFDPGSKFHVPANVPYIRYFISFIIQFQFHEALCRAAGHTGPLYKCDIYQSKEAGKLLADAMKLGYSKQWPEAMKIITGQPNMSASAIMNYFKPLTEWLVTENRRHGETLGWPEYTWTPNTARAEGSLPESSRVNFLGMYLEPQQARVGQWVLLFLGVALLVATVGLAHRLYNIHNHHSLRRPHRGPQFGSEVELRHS
The experiment in a line: Inhibitory activity against Angiotensin I converting enzyme (ACE) from rat cortex brain membrane. In outline:
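Enzyme source was human serum (diluted 1:5) or rat cortex brain membrane suspension, in 70 mM potassium phosphate pH 8.3 with 300 mM NaCl. Compound (10^-3 to 10^-8 M) preincubated 20 min at 37 °C, then 25 µM Hip-His-Leu added for 120 min; stopped with NaOH.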

Assay [4] deals with Neprilysin (Homo sapiens, UniProt P08473). Briefly: Inhibitory activity against neutral endopeptidase (NEP) from human blood serum. In outline: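 Human serum (diluted 1:5) as enzyme source, with the test compound at six to eight concentrations from 10^-2 to 10^-6 M, in 50 mM Tris-HCl pH 7.5. Preincubated 20 min at 37 °C. Suc-Ala-Ala-Phe-MCA added (20 µM final) and incubated 120-180 min at 37 °C. Stopped with 20 mM sodium acetate pH 4.0. Released 4-methylcoumarinyl-7-amine read at Ex 383/Em 455 nm. Percent inhibition taken against the no-inhibitor control; IC50 derived.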
Neprilysin (Homo sapiens, UniProt P08473), sequence (P08473 whole entry): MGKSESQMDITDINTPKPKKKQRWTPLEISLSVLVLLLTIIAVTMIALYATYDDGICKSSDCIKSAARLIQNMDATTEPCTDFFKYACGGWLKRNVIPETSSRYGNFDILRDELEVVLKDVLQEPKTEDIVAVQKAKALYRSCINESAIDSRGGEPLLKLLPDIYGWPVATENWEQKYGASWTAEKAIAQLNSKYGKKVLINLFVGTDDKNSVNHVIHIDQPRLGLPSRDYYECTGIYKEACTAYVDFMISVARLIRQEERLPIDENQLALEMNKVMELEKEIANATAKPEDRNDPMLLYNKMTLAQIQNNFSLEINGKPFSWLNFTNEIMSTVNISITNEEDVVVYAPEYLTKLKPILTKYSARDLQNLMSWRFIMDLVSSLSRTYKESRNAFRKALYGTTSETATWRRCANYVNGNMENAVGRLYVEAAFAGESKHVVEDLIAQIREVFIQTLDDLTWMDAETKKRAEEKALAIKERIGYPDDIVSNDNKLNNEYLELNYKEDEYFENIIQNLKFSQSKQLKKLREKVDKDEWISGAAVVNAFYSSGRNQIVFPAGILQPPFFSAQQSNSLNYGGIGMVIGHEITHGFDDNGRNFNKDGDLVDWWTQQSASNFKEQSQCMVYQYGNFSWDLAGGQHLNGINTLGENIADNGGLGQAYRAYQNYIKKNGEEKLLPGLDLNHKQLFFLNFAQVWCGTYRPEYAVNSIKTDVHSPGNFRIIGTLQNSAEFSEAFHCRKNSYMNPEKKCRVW

Assay [5] concerns the target Angiotensin-converting enzyme (Bos taurus) (UniProt P12820). The experiment in a line: Inhibitory activity of compound at 1*10e-4 M against Angiotensin I converting enzyme (ACE) from bovine kidney.

Angiotensin-converting enzyme (Bos taurus), sequence (P12820 whole entry, looked up): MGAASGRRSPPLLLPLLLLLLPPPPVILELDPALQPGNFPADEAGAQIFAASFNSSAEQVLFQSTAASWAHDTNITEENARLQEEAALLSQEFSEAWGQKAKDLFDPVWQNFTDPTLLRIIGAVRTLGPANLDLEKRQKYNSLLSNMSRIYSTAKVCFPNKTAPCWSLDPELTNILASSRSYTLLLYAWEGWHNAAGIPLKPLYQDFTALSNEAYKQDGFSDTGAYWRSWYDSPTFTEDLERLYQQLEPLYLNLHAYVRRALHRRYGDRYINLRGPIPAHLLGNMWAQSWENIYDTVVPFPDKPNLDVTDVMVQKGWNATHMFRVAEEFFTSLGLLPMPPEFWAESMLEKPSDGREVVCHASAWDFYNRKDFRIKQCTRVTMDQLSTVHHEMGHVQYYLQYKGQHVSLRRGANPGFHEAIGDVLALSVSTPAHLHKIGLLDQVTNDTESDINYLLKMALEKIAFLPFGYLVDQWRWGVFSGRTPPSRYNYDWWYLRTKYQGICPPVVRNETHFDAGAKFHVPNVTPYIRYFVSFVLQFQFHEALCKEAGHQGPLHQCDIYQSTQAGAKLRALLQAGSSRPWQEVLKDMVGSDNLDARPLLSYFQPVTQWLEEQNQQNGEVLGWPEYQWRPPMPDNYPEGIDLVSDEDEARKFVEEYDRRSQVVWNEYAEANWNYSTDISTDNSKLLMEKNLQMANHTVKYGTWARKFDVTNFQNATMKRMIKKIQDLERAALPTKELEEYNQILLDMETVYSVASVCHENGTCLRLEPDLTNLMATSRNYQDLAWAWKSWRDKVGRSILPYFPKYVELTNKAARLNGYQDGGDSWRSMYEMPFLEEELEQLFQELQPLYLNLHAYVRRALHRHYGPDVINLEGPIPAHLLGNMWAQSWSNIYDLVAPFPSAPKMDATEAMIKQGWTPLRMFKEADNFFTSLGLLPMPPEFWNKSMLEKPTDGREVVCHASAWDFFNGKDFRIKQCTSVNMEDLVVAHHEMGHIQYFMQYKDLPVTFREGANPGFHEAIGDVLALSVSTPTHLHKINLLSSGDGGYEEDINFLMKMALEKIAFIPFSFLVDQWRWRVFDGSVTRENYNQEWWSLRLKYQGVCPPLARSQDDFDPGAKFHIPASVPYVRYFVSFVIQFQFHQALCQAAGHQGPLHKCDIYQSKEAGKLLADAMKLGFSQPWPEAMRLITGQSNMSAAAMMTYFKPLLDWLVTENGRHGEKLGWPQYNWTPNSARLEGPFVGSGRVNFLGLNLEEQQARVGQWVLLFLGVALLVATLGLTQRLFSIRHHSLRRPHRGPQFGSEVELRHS

One may read the IC50 as the concentration that inhibits the measured activity by half. Higher therefore signals weaker potency in that assay. For the compound `CC1CCCC(C(=O)O)N1C(=O)CCS` (configuration not stated), the concentration for half-maximal inhibition (IC50) against Neprilysin [1] was determined as 2000 µM; in assay [2], 0.02 µM; in assay [3], 0.1 µM.
In the case of `CC(=O)SCC(C)C(=O)Nc1ccccc1` (configuration not stated), the IC50 came to 200 µM against Neprilysin [1], 20 µM against Neprilysin [4], 2 µM in assay [2] and 1 µM in assay [3].
With `CC(=O)SCC(C)C(=O)NCc1ccccc1` (configuration not stated), the IC50 at Neprilysin [1] was determined as 200 µM; on Neprilysin [4], 20 µM; in assay [2] it was 200 µM; in assay [3], 100 µM.
For orientation: inhibition means the share of the control response that was lost under treatment. With `O=C(O)CCCNCP(=O)(O)CCc1ccccc1`, the figures for the IC50 (against Neprilysin [1]; in assay [2]; in assay [3]) were 2000 µM, 100 µM and 100 µM, respectively. Besides, the inhibition in assay [5] turned out to be 18%.
On to `CC(C)C[C@H](NP(=O)(O)O[C@@H]1O[C@@H](C)[C@H](O)[C@@H](O)[C@H]1O)C(=O)N[C@@H](Cc1c[nH]c2ccccc12)C(=O)O` [PHOSPHORAMIDON], for which the half-maximal inhibitory concentration (IC50) amounted to 0.2 µM on Neprilysin [1] and 0.1 µM against Neprilysin [4].
